The sample as a whole holds a higher share of hits than the screen did.
TLR9-MyD88 inh = TLR9-MyD88 interaction inhibition; CHO BLA complementation TLR9-MyD88, CCF4 FRET ratio; AID 504734; 340,000 compounds, 0.21% hits; inhibition, % at 4.98 µM;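 active means inhibition above the mean over all tested compounds plus 3 SD, cut at about 21% in these data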;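 further: 0% = DMSO only wells and 100% = clavulanate BLA inhibitor control wells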
CHOP UPR activ = apoptotic UPR (CHOP) activation. CHO-CHOP luciferase reporter, luminescence; percent of tunicamycin response over DMSO baseline. activation, % at 10 µM. 330,000 compounds, 0.34% hits;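 active means at 10 µM dose, activation of 40% or more, normalized to positive control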;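 further: 100% = tunicamycin at 10 µg/mL and 0% = DMSO alone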
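Test system: CHO CHOP reporter cells. Input: 500 CHO-CHOP cells per well. Medium: F12 with 10% FBS. Technique: luciferase luminescence. Measure: percent activation relative to tunicamycin control. Dosing: 10 µM compound, 0.5% DMSO. Timing: 16-18 h cell attachment, then 6 h compound exposure, 37 °C.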
XBP1 UPR activ = activators of adaptive arm of unfolded protein response (XBP1); CHO-XBP1 luciferase reporter, IRE1-XBP1 UPR activation, luminescence; percent of tunicamycin response, DMSO as zero; activation, % at 20 µM; 330,000 compounds, 0.33% hits;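 active means versus positive control, 20 µM dose yields 30% or more activation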;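 further: 100% = tunicamycin at 10 µg/mL and 0% = DMSO only wells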
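Signal: luciferase luminescence; Assay system: CHO-XBP1 luciferase reporter cells; Amount: one thousand reporter cells per well; Dosing: 20 µM single concentration, DMSO 1%; Benchmarks: high control tunicamycin 10 µg/mL final, low control DMSO vehicle only; Schedule: 6 h compound exposure at 37 °C, 5% CO2; Evaluation: percent activation relative to tunicamycin reference.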
TLR4-MyD88 BLA = inhibitors of human TLR4-MyD88 binding | inhibition, % at 8.4 µM | AID 861 | HeLa CL3-4 TLR4/MyD88 BLA complementation, FRET ratio | 200,000 compounds, 0.18% hits; in the data active means inhibition above about 25%;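 further: 0% = vehicle and 100% = reference inhibitor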
Target sequence (O00206 whole entry, looked up): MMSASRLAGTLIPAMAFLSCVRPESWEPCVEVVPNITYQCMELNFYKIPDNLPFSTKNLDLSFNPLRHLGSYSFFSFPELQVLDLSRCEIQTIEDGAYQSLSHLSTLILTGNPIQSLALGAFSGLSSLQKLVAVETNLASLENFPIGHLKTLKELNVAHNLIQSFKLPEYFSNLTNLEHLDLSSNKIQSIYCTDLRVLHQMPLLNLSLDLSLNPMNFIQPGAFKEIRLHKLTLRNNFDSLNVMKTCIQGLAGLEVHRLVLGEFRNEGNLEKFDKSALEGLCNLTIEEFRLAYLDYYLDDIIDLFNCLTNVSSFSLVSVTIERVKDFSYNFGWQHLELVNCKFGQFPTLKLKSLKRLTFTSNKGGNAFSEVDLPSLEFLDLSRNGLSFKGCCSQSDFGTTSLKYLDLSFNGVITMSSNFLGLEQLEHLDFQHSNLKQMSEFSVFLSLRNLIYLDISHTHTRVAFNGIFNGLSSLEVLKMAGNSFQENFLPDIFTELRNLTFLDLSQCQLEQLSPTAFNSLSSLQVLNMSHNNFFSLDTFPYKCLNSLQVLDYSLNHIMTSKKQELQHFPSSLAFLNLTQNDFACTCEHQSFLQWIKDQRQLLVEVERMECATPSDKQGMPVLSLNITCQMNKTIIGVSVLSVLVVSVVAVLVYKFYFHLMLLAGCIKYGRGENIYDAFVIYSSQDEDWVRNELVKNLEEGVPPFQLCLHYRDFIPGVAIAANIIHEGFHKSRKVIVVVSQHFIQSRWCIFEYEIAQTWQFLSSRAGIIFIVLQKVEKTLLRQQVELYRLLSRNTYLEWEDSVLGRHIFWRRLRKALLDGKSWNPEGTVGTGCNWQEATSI
Target sequence (Q99836 whole entry, looked up): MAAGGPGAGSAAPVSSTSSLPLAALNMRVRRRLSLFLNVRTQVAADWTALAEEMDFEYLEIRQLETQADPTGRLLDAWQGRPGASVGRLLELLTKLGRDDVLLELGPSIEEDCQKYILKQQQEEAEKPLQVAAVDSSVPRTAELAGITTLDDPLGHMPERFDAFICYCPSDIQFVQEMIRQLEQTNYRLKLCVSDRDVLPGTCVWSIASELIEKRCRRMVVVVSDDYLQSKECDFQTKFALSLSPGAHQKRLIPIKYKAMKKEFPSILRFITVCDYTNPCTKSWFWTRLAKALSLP
CHOP inhibitor = CHOP inhibition in unfolded protein response; CHO-K1 CHOP-promoter luciferase, tunicamycin-induced, 15-18 h; inhibition, % at 10 µM; 220,000 compounds, 3.8% hits; AID 2732;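 active means compounds that reduced the stress-induced luciferase reporter signal by more than about 70% of percent inhibition, limit read from the data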;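 further: 0% = tunicamycin plus vehicle and 100% = wells without tunicamycin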
NOD2 RIPK2 PPI = NOD2-RIPK2 protein interaction inhibition. O43353. CHO BLA complementation NOD2-RIPK2, CCF4 ratio. inhibition, % at 4.98 µM. AID 624267. 360,000 compounds, 0.38% hits; in the data active means inhibition above about 21%;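 further: 0% = vehicle only and 100% = reference blocker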
Numbers without * were called inactive; / = not tested or not shown.

SMILES | TLR9-MyD88 inh | CHOP UPR activ | XBP1 UPR activ | TLR4-MyD88 BLA | CHOP inhibitor | NOD2 RIPK2 PPI
CCCCCCCc1c(C)nc(N2CCOCC2)[nH]c1=O | 6.1 | -1.1 | -1.7 | 12.6 | 71.9* | -12.8
O=C(C1CCC(Cn2c(=S)[nH]c3ccccc3c2=O)CC1)N1CCN(c2ccccc2)CC1 (stereo not drawn) | 4.6 | 1.2 | -2.5 | -4.6 | / | 1.6
COc1cc2[nH]c3c(=O)n(N)c(=O)[nH]c3c2cc1OC | -9.6 | 1.1 | -1.1 | / | / | 0.9
Cc1ccc(-c2nn(-c3ccccc3)cc2/C=N/n2c(-c3ccncc3)n[nH]c2=S)cc1 | / | 6.2 | 2.8 | / | 89.3* | -5.8
Cc1cccc(N2CCN(c3ccc(N4C(=O)CCCC4=O)cc3[N+](=O)[O-])CC2)c1C | 9.3 | -0.4 | -2.1 | -1.1 | 84.1* | -3.4
COc1cccc(-c2nnc3sc(C4CCCCC4)nn23)c1 | -13.2 | -0.9 | -4.3 | -2.4 | 73.7* | 0.5
CCc1nc2c(cnn2-c2ccc(F)cc2)c(=O)n1-c1ccc(N2CCC(C)CC2)cc1 | 9.4 | 0.2 | -2.6 | -5.5 | 78.9* | 1.7
Cc1ccccc1CC(=O)Nc1cccnc1 | -7.6 | 0.9 | -4.3 | / | / | 4.0
CCOC(=O)C1CCCN(Cc2ccc(-c3ccccc3)cc2)C1 (stereo not drawn) | -6.9 | 1.5 | -5.8 | / | / | 6.8
O=C(Nc1cc2c(oc1=O)CCCC2=O)c1ccccc1 | 2.9 | -0.1 | 2.8 | -7.0 | 76.1* | -9.0
CN1CCN(c2ccccc2NC(=O)COc2ccc(Br)cc2)CC1 | -2.4 | 1.2 | -3.0 | 7.2 | 22.2 | -9.7
O=S(=O)(NCc1cc(-c2ccc(Cl)cc2)no1)c1ccccc1 | -0.2 | 0.2 | -2.8 | -2.6 | 52.3 | 1.3
CCOc1ccc(-c2n[nH]c(C)c2-c2ccccc2OC)c(O)c1 | 0.3 | -0.4 | -3.1 | -19.7 | 87.1* | 4.0
COCCNC(=O)CSc1nc2scc(-c3ccccc3)c2c(=O)[nH]1 | 4.1 | -0.6 | 0.8 | / | -6.2 | -1.5
CC(=O)N1c2ccccc2C2(O)N=C(C)SC12 (stereo not drawn) | -5.7 | -0.9 | -0.1 | 1.1 | 104.8* | 7.1
COc1ccccc1[C@H]1C(c2cccc(Cl)c2)=NN(c2ccccc2)[C@@H]1CO | 1.2 | 0.7 | -2.2 | / | / | 37.0*
COc1ccc(C(=O)c2no[n+]([O-])c2C(=O)c2ccc(OC)cc2)cc1 | -2.9 | -3.9 | -9.2 | 1.8 | 55.6 | 10.5
CC(=O)N=c1n(C)c2ccccc2n1CCOc1ccccc1 | -0.3 | -1.6 | -1.7 | -3.8 | 0.7 | -5.0
COC(=O)c1ccc(/C=C2\CCn3c2nc2cc(C(=O)O)ccc2c3=O)cc1 | -3.0 | 1.9 | -3.3 | / | / | -13.8
CCOc1ccccc1NC(=O)CCC(=O)Nc1ccccc1OCC | 0.1 | -2.4 | 0.7 | -1.5 | 15.8 | -0.6
Cc1ccc(NC(=O)c2sc3ccccc3c2Cl)nc1 | 10.7 | -2.7 | -8.1 | -4.9 | 94.3* | -8.0
CC(C)(C)NC(=O)CN(CCN1CCOCC1)C(=O)CNS(=O)(=O)c1ccccc1 | -1.1 | 1.3 | -1.9 | / | / | -14.8
CC(C)(C)NC(=O)C(c1ccsc1)N(CCc1ccccc1)C(=O)Cn1nnc2ccccc21 (stereo not drawn) | -4.0 | 2.6 | 9.9 | -15.1 | 95.0* | 4.3
O=C(COC(=O)c1cc(=O)[nH]c2ccccc12)c1ccc(Br)cc1 | -0.4 | 2.8 | -1.5 | / | 71.7* | -4.9
Cc1ccc(CSc2nnc(-c3ccc(NS(=O)(=O)c4ccccc4)cc3)o2)cc1 | 7.8 | 2.2 | -4.0 | 8.6 | 71.0* | -2.0
SMILES | TLR9-MyD88 inh | CHOP UPR activ | XBP1 UPR activ | TLR4-MyD88 BLA | CHOP inhibitor | NOD2 RIPK2 PPI
CC(C)c1ccc(S(=O)(=O)/N=C2/C=C(Sc3ncn[nH]3)C(=O)c3ccccc32)cc1 | 10.5 | / | / | -9.6 | 80.9* | 1.8
c1ccc(-[n+]2nc(Nc3cccc4ccccc34)sc2-c2c3ccccc3cc3ccccc23)cc1 | 44.3* | 13.6 | 1.1 | / | / | 50.9*
CN(C)CCNc1ncnc2c1ncn2[C@H]1CN(CCc2ccccc2)C[C@@H](CO)O1 | / | / | / | / | / | -2.9
C=CCSc1nc(N)c(C(=O)Nc2ccccc2)cc1C#N | -6.4 | -0.2 | 6.3 | 2.9 | 70.5* | 0.6
Cc1ccc(OCC(=O)Nc2ccc(O)c(-c3nc4ccccc4o3)c2)cc1 | -0.7 | 3.3 | 13.7 | -2.4 | 88.6* | -2.9
Clc1ccc(CN2CCCCCCC2)cc1Cl | 0.8 | -2.0 | -3.3 | -10.3 | 79.1* | -5.2
CCCc1nn(-c2cc(Cl)ccc2OC)c2c1C(=O)CCC2 | 10.2 | 0.9 | -4.8 | -10.3 | 30.4 | -5.5
Cc1nc2ccccn2c1C(=O)/C=C/c1cccc([N+](=O)[O-])c1 | -7.7 | 115.6* | 5.8 | -3.5 | -137.2 | 1.5
COc1cccc(/C(O)=C/c2nc3ccc(C(=O)NCCc4ccc(Cl)cc4)cc3[nH]c2=O)c1 | -10.1 | / | / | 9.9 | 82.7* | -5.7
CCCN(CCC)S(=O)(=O)c1ccc(C(=O)Nc2nnc(-c3cc(OC)cc(OC)c3)o2)cc1 | 14.1 | 10.7 | 4.9 | -15.6 | 85.4* | -11.3
COc1ccc(OC)c(CN2C(=O)c3ccccc3C2c2nnnn2-c2ccc3c(c2)OCCO3)c1 (stereo not drawn) | / | / | / | / | / | -1.2
OCCN1CCN(c2ncnc3c2ncn3[C@H]2CN(Cc3cccnc3)C[C@@H](CO)O2)CC1 | / | / | / | / | / | 2.7
Cc1cc(C)nc(NS(=O)(=O)c2ccc(NC(=S)NC(=O)C3CCCC3)cc2)n1 | -14.0 | 0.9 | 0.3 | -11.0 | 71.9* | -0.4
COc1cc(NC(=O)C(=O)NNC(=O)C2CCCCC2)c(OC)cc1Cl | -11.7 | 1.4 | 0.8 | -1.3 | 84.6* | 7.8
Cc1cccc(OCC(=O)Nc2nnc(-c3ccco3)s2)c1 | -4.1 | -1.9 | -0.1 | -0.7 | 35.3 | -0.5
NNc1nc2sc3c(c2c(=O)n1Cc1ccccc1)CCC3 | 7.5 | -0.9 | 0.1 | / | 4.4 | 0.2
C=CCn1c(SCC(C)=O)nc2sc3c(c2c1=O)CCC3 | -1.0 | 1.8 | 4.3 | / | / | -8.3
O=C(Nc1nnc(COc2ccccc2)s1)C1CCN(S(=O)(=O)c2ccc(Cl)cc2)CC1 | 3.5 | 1.6 | -0.4 | 0.2 | 80.1* | 1.6
CCOc1cc(/C=C2\CN(C)C/C(=C\c3ccc(O)c(OCC)c3)C2=O)ccc1O | -1.4 | 43.8* | -3.5 | / | / | 7.4
CCOc1nc(Nc2ccc(OC)c(Cl)c2)nc(OCC)n1 | -9.0 | -1.8 | -0.5 | -5.5 | 83.0* | -0.1
OC(CNc1ccccc1)COc1ccc(OCC(O)CNc2ccccc2)cc1 (stereo not drawn) | -2.5 | 4.1 | -2.4 | 3.5 | 65.0 | -2.1
O=C(NC(=S)Nc1c(Cl)ccc2nsnc12)c1ccco1 | 1.5 | 1.0 | 1.2 | -5.1 | -0.5 | 5.8
CCN(CC)S(=O)(=O)c1ccc(N2CC(C(=O)NCc3ccco3)CC2=O)cc1 (stereo not drawn) | -0.9 | / | / | / | / | -2.4
CC(C)C[C@H]1CN([C@@H](Cc2ccccc2)CN2CCC[C@H]2CN2C(=O)C(=O)NC[C@@H]2Cc2ccccc2)C(=O)C(=O)N1CCc1ccccc1 | / | / | / | / | / | -5.4
O=C(Nc1cccc(C(F)(F)F)c1)C(Sc1ncnc2ccccc12)c1ccccc1 (stereo not drawn) | -3.2 | 0.5 | -2.7 | 8.7 | 76.2* | -3.2
